# From ChEMBL document CHEMBL3580574, “Design, Synthesis, and Biological Evaluation of Hexacyclic Tetracyclines as Potent, Broad Spectrum Antibacterial Agents” (J Med Chem, 2015)
# Key:
# Pseudomonas aeruginosa [1] = assay: Antibacterial activity against Pseudomonas aeruginosa 694 infected in immunocompetent CD-1 mouse thigh infection model assessed as log reduction in colony forming units at 5 mg/kg, iv administered twice daily at 2 hrs and 12 hrs post-infection measured 24 hrs post-drug treatment (reference value: 1.8 log10CFU); assay type: functional
# Procedure, shortened: (§1)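 Thigh model: inoculum given intramuscularly into the right thigh on day 0. IV dosing with vehicle, test agent or comparator at 2 and 12 h postinfection. Untreated groups were harvested at 2 and 24 h. Thigh muscle was collected at 24 h postinfection, homogenized in PBS pH 7.4, diluted and plated on Brain Heart Infusion agar + 0.5% charcoal. Read-out: CFU per gram thigh.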
# Pseudomonas aeruginosa [2] = assay: Antibacterial activity against Pseudomonas aeruginosa 694 infected in iv dosed immunocompetent CD-1 mouse thigh infection model assessed as reduction in colony forming units administered twice daily at 2 hrs and 12 hrs post-infection measured 24 hrs post-drug treatment; assay type: functional, organism-based; procedure, shortened: as §1
# Pseudomonas aeruginosa [3] = assay: Antibacterial activity against Pseudomonas aeruginosa 555 BAA-47 assessed as bacterial growth inhibition by susceptibility testing assay; assay type: functional
# Procedure, shortened: (§2)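 Broth microdilution MIC per CLSI in cation-adjusted Mueller Hinton broth, made fresh and held at 4 °C before testing. Medium supplemented with lysed horse blood where appropriate. Compound stocks prepared and serially diluted in sterile deionized water. Runs were accepted against QC ranges for comparator antibiotics and ATCC QC strains.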
# Enterococcus faecalis = assay: Antibacterial activity against tet(M) tetracycline-resistant Enterococcus faecalis 327 assessed as bacterial growth inhibition by susceptibility testing assay; assay type: functional
# Procedure, shortened: (§3)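 Broth microdilution MIC per CLSI in 96-well plates; compound stocks prepared and serially diluted in sterile deionized water; cation-adjusted Mueller Hinton broth prepared fresh and held at 4 °C before testing, supplemented with lysed horse blood as appropriate; runs accepted when comparator antibiotics fell within QC ranges for appropriate ATCC quality control strains.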
# Staphylococcus aureus [4] = assay: Antibacterial activity against methicillin-resistant, tet(M) tetracycline-resistant Staphylococcus aureus 161 assessed as bacterial growth inhibition by susceptibility testing assay; assay type: functional; procedure, shortened: as §3
# Enterococcus faecium = assay: Antibacterial activity against tet(M) tetracycline-resistant Enterococcus faecium 404 assessed as bacterial growth inhibition by susceptibility testing assay; assay type: functional
# Burkholderia cenocepacia = assay: Antibacterial activity against Burkholderia cenocepacia 240 assessed as bacterial growth inhibition by susceptibility testing assay; assay type: functional
# Procedure, shortened: (§4)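 Medium supplemented with lysed horse blood where appropriate. Compound stocks prepared and serially diluted in sterile deionized water. Runs were accepted against QC ranges for comparator antibiotics and ATCC QC strains.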
# Escherichia coli [5] = assay: Antibacterial activity against Escherichia coli 107 ATCC 25922 assessed as bacterial growth inhibition by susceptibility testing assay; assay type: functional; procedure, shortened: as §2
# [6] = system: Stenotrophomonas maltophilia; assay: Antibacterial activity against Stenotrophomonas maltophilia 256 assessed as bacterial growth inhibition by susceptibility testing assay; assay type: functional; procedure, shortened: as §4
# Streptococcus pneumoniae = assay: Antibacterial activity against tet(M) tetracycline-resistant Streptococcus pneumoniae 160 assessed as bacterial growth inhibition by susceptibility testing assay; assay type: functional
# Klebsiella pneumoniae = assay: Antibacterial activity against Klebsiella pneumoniae 457 harboring CTX-M-15 gene assessed as bacterial growth inhibition by susceptibility testing assay; assay type: functional; procedure, shortened: as §3
# Proteus mirabilis = assay: Antibacterial activity against Proteus mirabilis 385 assessed as bacterial growth inhibition by susceptibility testing assay; assay type: functional; procedure, shortened: as §2
# Staphylococcus aureus [7] = assay: Antibacterial activity against tet(K) tetracycline-resistant Staphylococcus aureus 158 assessed as bacterial growth inhibition by susceptibility testing assay; assay type: functional
# Staphylococcus aureus [8] = assay: Antibacterial activity against Staphylococcus aureus 101 ATCC 29213 assessed as bacterial growth inhibition by susceptibility testing assay; assay type: functional; procedure, shortened: as §2
# Escherichia coli [9] = assay: Antibacterial activity against tet(A) tetracycline-resistant Escherichia coli 155 assessed as bacterial growth inhibition by susceptibility testing assay; assay type: functional; procedure, shortened: as §3
# Enterobacter cloacae = assay: Antibacterial activity against tet(A) tetracycline-resistant Enterobacter cloacae 603 assessed as bacterial growth inhibition by susceptibility testing assay; assay type: functional; procedure, shortened: as §3
# Acinetobacter baumannii = assay: Antibacterial activity against tet(B) tetracycline-resistant Acinetobacter baumannii 250 assessed as bacterial growth inhibition by susceptibility testing assay; assay type: functional; procedure, shortened: as §3
# Pseudomonas aeruginosa [10] = assay: Antibacterial activity against Pseudomonas aeruginosa 1145 infected in immunocompetent BALB/c mouse lung infection model assessed as log reduction in colony forming units at 40 mg/kg, iv bid administered at 2 hrs and 12 hrs post-infection measured 24 hrs post-drug treatment; assay type: functional
# Procedure, shortened: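 Female BALB/c mice (18−20 g) received intranasal inoculum under light anesthesia. IV treatment at 2 and 12 h postinfection, six mice per group per dose. An untreated group was harvested at 2 h. Lungs were taken 24 h after treatment start, weighed, homogenized, diluted and plated on MacConkey medium overnight at 37 °C, 5% CO2. Read-out: CFU per gram lung.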
# Pseudomonas aeruginosa [11] = assay: Antibacterial activity against Pseudomonas aeruginosa 1145 assessed as bacterial growth inhibition by susceptibility testing assay; assay type: functional; procedure, shortened: as §3
# Pseudomonas aeruginosa [12] = assay: Antibacterial activity against Pseudomonas aeruginosa 694 assessed as bacterial growth inhibition by susceptibility testing assay; assay type: functional; procedure, shortened: as §2
# Pseudomonas aeruginosa [13] = assay: Ratio of tetracycline IC50 to compound IC50 for antitranslational activity in Pseudomonas aeruginosa 555 BAA-47 by in vitro coupled transcription/translation assay; assay type: functional
# Pseudomonas aeruginosa [14] = assay: Antitranslational activity in Pseudomonas aeruginosa 555 BAA-47 assessed as ribosomal inhibition by in vitro coupled transcription/translation assay; assay type: functional
# Procedure, shortened: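 P. aeruginosa coupled transcription/translation reactions with a luciferase reporter, run 60 min at 37 °C. Reactions were stopped on ice for 5 min, then luciferase substrate was added and luminescence read. Percent luminescence was plotted against inhibitor concentration, and 50% inhibition versus untreated controls was taken as the IC50.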
# [15] = Pseudomonas aeruginosa, 555 BAA-47, read-out: MIC
# [16] = Enterococcus faecalis, 327, read-out: MIC
# [17] = Staphylococcus aureus, 161, read-out: MIC
# [18] = Enterococcus faecium, 404, read-out: MIC
# [19] = Burkholderia cenocepacia, 240, read-out: MIC
# [20] = Escherichia coli, 107 ATCC 25922, read-out: MIC
# [21] = Stenotrophomonas maltophilia, 256, read-out: MIC
# [22] = Streptococcus pneumoniae, 160, read-out: MIC
# [23] = Klebsiella pneumoniae, 457, read-out: MIC
# [24] = Proteus mirabilis, 385, read-out: MIC
# [25] = Staphylococcus aureus, 158, read-out: MIC
# [26] = Staphylococcus aureus, 101 ATCC 29213, read-out: MIC
# [27] = Escherichia coli, 155, read-out: MIC
# [28] = Enterobacter cloacae, 603, read-out: MIC
# [29] = Acinetobacter baumannii, 250, read-out: MIC
Compound,MIC (Pseudomonas aeruginosa [3]; [15]) [µg/mL],MIC (Enterococcus faecalis; [16]) [µg/mL],MIC (Staphylococcus aureus [4]; [17]) [µg/mL],MIC (Enterococcus faecium; [18]) [µg/mL],MIC (Burkholderia cenocepacia; [19]) [µg/mL],MIC (Escherichia coli [5]; [20]) [µg/mL],"MIC [6, 21] [µg/mL]",MIC (Streptococcus pneumoniae; [22]) [µg/mL],MIC (Klebsiella pneumoniae; [23]) [µg/mL],MIC (Proteus mirabilis; [24]) [µg/mL],MIC (Staphylococcus aureus [7]; [25]) [µg/mL],MIC (Staphylococcus aureus [8]; [26]) [µg/mL],MIC (Escherichia coli [9]; [27]) [µg/mL],MIC (Enterobacter cloacae; [28]) [µg/mL],MIC (Acinetobacter baumannii; [29]) [µg/mL],log10CFU/g (Pseudomonas aeruginosa [10]),MIC (Pseudomonas aeruginosa [11]) [µg/mL],other results
C[C@H]1COc2c(N3CCN(C)CC3)c(F)cc3c(=O)c(C(=O)O)cn1c23.C[C@H]1COc2c(N3CCN(C)CC3)c(F)cc3c(=O)c(C(=O)O)cn1c23.O [LEVOFLOXACIN],–,–,–,–,–,–,–,–,–,–,–,–,–,–,–,–,–,log10CFU/g (Pseudomonas aeruginosa [1]): 4.5
CN(C)[C@@H]1C(O)=C(C(N)=O)C(=O)[C@@]2(O)C(O)=C3C(=O)c4c(O)c5c(c(F)c4C[C@H]3C[C@@H]12)[C@@H]1[C@@H](CCN1C)CN5 (stereo in doubt; 10c) [listing 1 of 2 here],–,–,–,–,–,–,–,–,–,–,–,–,–,–,–,–,–,inhibition (Pseudomonas aeruginosa [2]): Dose-dependent effect
CN(C)c1cc(NC(=O)CNC(C)(C)C)c(O)c2c1C[C@H]1C[C@H]3[C@H](N(C)C)C(O)=C(C(N)=O)C(=O)[C@@]3(O)C(O)=C1C2=O [TIGECYCLINE],16,0.125,0.125,0.0312,16,0.125,2,0.0156,1,4,0.125,0.0625,1,4,8,–,–,–
CN(C)[C@@H]1C(O)=C(C(N)=O)C(=O)[C@@]2(O)C(O)=C3C(=O)c4c(O)c5c(c(F)c4C[C@H]3C[C@@H]12)[C@@H]1[C@@H](CCN1CCNCC(F)F)CN5,> 32,0.125,1,0.0625,32,0.25,4,≤ 0.0156,4,8,0.0312,0.5,4,8,8,–,–,–
CN(C)[C@@H]1C(O)=C(C(N)=O)C(=O)[C@@]2(O)C(O)=C3C(=O)c4c(O)c5c(c(OC(F)(F)F)c4C[C@H]3C[C@@H]12)[C@@H]1[C@H](CN5)CC2COCCN21 (stereo partly specified),> 32,0.5,4,0.25,> 32,4,16,0.0625,> 32,> 32,0.5,2,16,> 32,16,–,–,–
CCN1CC[C@H]2CNc3c(O)c4c(c(F)c3[C@H]21)C[C@H]1C[C@H]2[C@H](N(C)C)C(O)=C(C(N)=O)C(=O)[C@@]2(O)C(O)=C1C4=O,8,0.125,0.5,0.0625,16,0.0625,1,≤ 0.0156,1,1,0.0625,0.25,0.25,0.5,2,–,–,–
NCC[C@H](O)C(=O)N[C@@H]1C[C@H](N)[C@@H](O[C@H]2O[C@H](CN)[C@@H](O)[C@H](O)[C@H]2O)[C@H](O)[C@H]1O[C@H]1O[C@H](CO)[C@@H](O)[C@H](N)[C@H]1O [AMIKACIN],–,–,–,–,–,–,–,–,–,–,–,–,–,–,–,2,1,–
C[C@@H](O)[C@H]1C(=O)N2C(C(=O)O)=C(S[C@@H]3CN[C@H](C(=O)N(C)C)C3)[C@H](C)[C@H]12 [MEROPENEM],–,–,–,–,–,–,–,–,–,–,–,–,–,–,–,2,4,–
CN(C)[C@@H]1C(O)=C(C(N)=O)C(=O)[C@@]2(O)C(O)=C3C(=O)c4c(O)c5c(c(F)c4C[C@H]3C[C@@H]12)[C@@H]1[C@@H](CCN1C)CN5 (stereo in doubt; 10c) [listing 2 of 2 here],–,–,–,–,–,–,–,–,–,–,–,–,–,–,–,4,4,MIC (Pseudomonas aeruginosa [3]): 4 µg/mL; MIC (Pseudomonas aeruginosa [12]): 8 µg/mL; Ratio IC50 (Pseudomonas aeruginosa [13]): 10; MIC (Enterococcus faecalis): 0.125 µg/mL; MIC (Staphylococcus aureus [4]): 0.5 µg/mL; MIC (Enterococcus faecium): 0.0625 µg/mL; MIC (Burkholderia cenocepacia): 8 µg/mL; IC50 (Pseudomonas aeruginosa [14]): 210 nM; MIC (Escherichia coli [5]): 0.0625 µg/mL; MIC [6]: 1 µg/mL; MIC (Streptococcus pneumoniae): <=0.0156 ug ml-1; MIC (Klebsiella pneumoniae): 0.5 µg/mL; MIC (Proteus mirabilis): 0.5 µg/mL; MIC (Staphylococcus aureus [7]): 0.0625 µg/mL; MIC (Staphylococcus aureus [8]): 0.25 µg/mL; MIC (Escherichia coli [9]): 0.5 µg/mL; MIC (Enterobacter cloacae): 0.5 µg/mL; MIC (Acinetobacter baumannii): 2 µg/mL
